ChEMBL document CHEMBL1629442, “Structure based optimization of chromen-based TNF-α converting enzyme (TACE) inhibitors on S1' pocket and their quantitative structure-activity relationship (QSAR) study” (Bioorg Med Chem, 2010)

Legend:
[1] = biological target: T1, Disintegrin and metalloproteinase domain-containing protein 17 (Homo sapiens, UniProt P78536); test: Inhibition of human TACE by fluorescent spectroscopy
[2] = Volume of distribution at steady state in Sprague-Dawley rat at 5 mg/kg, iv; assay type: ADME, organism-based; design: dose 5 mg/kg, route intravenous; conditions: in vivo, read-out: Vdss
In short: (§1)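 Male SD rats (10 weeks old, 285–305 g), cannulated in the right jugular vein, dosed iv or po with compound in saline, N = 3 per route. Blood drawn through the cannula at set times over 24 h and spun for plasma. Acetonitrile protein precipitation with carbamazepine internal standard, LC/MS/MS in positive MRM mode, non-compartmental analysis.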

[3] = AUC (0 to infinity) in Sprague-Dawley rat at 5 mg/kg, iv; assay type: ADME, organism-based; design: time infinity, dose 5 mg/kg, route intravenous; conditions: plasma; in short: as §1
[4] = biological target: T1, Disintegrin and metalloproteinase domain-containing protein 17; test: Inhibition of human TNF-alpha by fluorescent spectroscopy; assay type: functional
[5] = Half life in Sprague-Dawley rat at 30 mg/kg, po; assay type: ADME, organism-based; design: dose 30 mg/kg, route oral; conditions: in vivo; in short: as §1
[6] = Mean residence time (infinity) in Sprague-Dawley rat at 30 mg/kg, po; assay type: ADME, organism-based; design: dose 30 mg/kg, route oral; conditions: in vivo; in short: as §1
Rattus norvegicus [7] = test: Antiinflammatory activity in Sprague-Dawley rat assessed as inhibition of carrageenan-induced paw edema at 100 mg/kg, ip administered 30 mins before carrageenan challenge measured at 6 hrs; assay type: functional; design: scale not given: the % may be the effect or the level left; conditions: route intraperitoneal
In short: (§2)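 SD rats (150 g, 5 weeks, SPF), five per group: vehicle, indomethacin 10 mg/kg (DMSO/Tween 80/H2O 1:4:95) as positive control, or compound at 30 or 100 mg/kg (ethanol/PEG 400-based vehicle), given ip. Ankle thickness measured by caliper; swelling expressed as % increase over pre-treatment thickness. Inhibition taken relative to vehicle at 6 h and later time point.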

Mus musculus [8] = species: Mus musculus; test: Inhibition of NO production in mouse Raw 264.7 cells assessed as No2- accumulation in the medium after 24 hrs; assay type: functional, cell-based
In short: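 RAW264.7 cells cultured with inhibitors for 24 h. Supernatant mixed 1:1 with Griess reagent (1% sulfanilamide, 0.1% naphthylethylenediamine dihydrochloride, 2% phosphoric acid), 10 min at room temperature. Absorbance read at 540 nm against a NaNO2 standard curve.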

[9] = Mean residence time (infinity) in Sprague-Dawley rat at 5 mg/kg, iv; assay type: ADME, organism-based; design: dose 5 mg/kg, route intravenous; conditions: in vivo; in short: as §1
[10] = Cmax in Sprague-Dawley rat at 30 mg/kg, po; assay type: ADME, organism-based; design: dose 30 mg/kg, route oral; conditions: in vivo; in short: as §1
Rattus norvegicus [11] = test: Antiinflammatory activity in Sprague-Dawley rat assessed as inhibition of carrageenan-induced paw edema at 100 mg/kg, ip administered 30 mins before carrageenan challenge measured at 12 hrs; assay type: functional; design: scale not given: the % may be the effect or the level left; conditions: route intraperitoneal; in short: as §2
Interstitial collagenase = biological target: T2, Interstitial collagenase (Homo sapiens, UniProt P03956); test: Inhibition of human MMP1 in cell-free system by fluorescent spectroscopy
T2 sequence (P03956 whole entry): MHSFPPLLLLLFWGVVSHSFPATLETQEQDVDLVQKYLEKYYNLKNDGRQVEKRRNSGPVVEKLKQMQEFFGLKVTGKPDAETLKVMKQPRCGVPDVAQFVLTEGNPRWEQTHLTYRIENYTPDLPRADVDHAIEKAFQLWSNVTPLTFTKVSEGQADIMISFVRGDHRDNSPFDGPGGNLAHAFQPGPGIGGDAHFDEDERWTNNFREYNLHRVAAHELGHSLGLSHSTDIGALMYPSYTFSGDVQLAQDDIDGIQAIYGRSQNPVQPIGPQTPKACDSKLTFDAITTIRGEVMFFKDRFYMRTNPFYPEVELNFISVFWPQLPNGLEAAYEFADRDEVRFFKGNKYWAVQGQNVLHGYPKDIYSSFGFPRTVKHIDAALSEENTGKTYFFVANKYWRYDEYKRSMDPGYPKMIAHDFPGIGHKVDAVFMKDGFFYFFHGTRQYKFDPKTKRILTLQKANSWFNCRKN

[12] = Half life in human liver microsomes at 40 uM by LC/MS/MS; assay type: ADME, Microsome
In short: (§3)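 Compound at 40 µM with human liver microsomes (1 mg/mL), preincubated 5 min at 37 °C, then started with NADPH (1 mM final). Aliquots taken at 0, 15, 45 and 80 min and quenched with ice-cold acetonitrile containing carbamazepine internal standard. Centrifuged, then LC/MS/MS for parent; half-life and microsomal clearance derived.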

Rattus norvegicus [13] = test: Antiinflammatory activity in Sprague-Dawley rat assessed as inhibition of carrageenan-induced paw edema at 30 mg/kg, ip administered 30 mins before carrageenan challenge measured at 6 hrs; assay type: functional; design: scale not given: the % may be the effect or the level left; conditions: route intraperitoneal; in short: as §2
[14] = biological target: Matrix metalloproteinase-9 (Homo sapiens, UniProt P14780); test: Inhibition of human MMP9 in cell-free system by fluorescent spectroscopy
Sequence of Matrix metalloproteinase-9 (P14780 whole entry, the tested form may be a part): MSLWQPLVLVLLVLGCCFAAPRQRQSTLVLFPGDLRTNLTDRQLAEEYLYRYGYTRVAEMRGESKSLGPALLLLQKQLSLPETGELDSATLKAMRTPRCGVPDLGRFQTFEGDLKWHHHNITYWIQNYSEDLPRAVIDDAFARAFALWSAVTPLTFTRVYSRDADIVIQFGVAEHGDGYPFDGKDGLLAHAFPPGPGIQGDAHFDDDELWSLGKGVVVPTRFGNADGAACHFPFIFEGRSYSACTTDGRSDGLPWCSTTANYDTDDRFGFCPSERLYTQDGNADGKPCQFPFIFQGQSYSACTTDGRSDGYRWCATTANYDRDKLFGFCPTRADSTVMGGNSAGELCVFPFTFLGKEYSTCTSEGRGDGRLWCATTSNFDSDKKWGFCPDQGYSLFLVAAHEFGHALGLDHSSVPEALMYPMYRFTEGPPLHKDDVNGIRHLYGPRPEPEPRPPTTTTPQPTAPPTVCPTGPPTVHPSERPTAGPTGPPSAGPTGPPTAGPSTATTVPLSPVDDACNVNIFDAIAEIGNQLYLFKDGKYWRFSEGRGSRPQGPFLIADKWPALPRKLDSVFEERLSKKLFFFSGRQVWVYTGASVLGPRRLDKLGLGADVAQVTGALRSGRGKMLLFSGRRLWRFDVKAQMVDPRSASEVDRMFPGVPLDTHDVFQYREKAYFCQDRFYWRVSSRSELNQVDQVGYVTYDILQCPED
In short: (§4)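 Recombinant human MMP-3 or MMP-9 catalytic domain with fluorogenic quenched peptide Mca-Pro-Leu-Gly-Leu-Dpa-Ala-Arg-NH2. Cleavage followed as fluorescence increase (excitation 324, emission 420). Rate of emission change taken as enzyme activity; IC50 values are means of three experiments.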

[15] = AUC (0 to infinity) in Sprague-Dawley rat at 30 mg/kg, po; assay type: ADME, organism-based; design: time infinity, dose 30 mg/kg, route oral; conditions: plasma; in short: as §1
[16] = Oral bioavailability in Sprague-Dawley rat at 30 mg/kg, po; assay type: ADME, organism-based; conditions: in vivo; in short: as §1
[17] = Clearance in Sprague-Dawley rat at 5 mg/kg, iv; assay type: ADME, organism-based; design: dose 5 mg/kg, route intravenous; conditions: in vivo; in short: as §1
[18] = Tmax in Sprague-Dawley rat at 30 mg/kg, po; assay type: ADME, organism-based; design: dose 30 mg/kg, route oral; conditions: in vivo; in short: as §1
[19] = Metabolic stability in human liver microsomes at 40 uM by LC/MS/MS; assay type: ADME, Microsome; in short: as §3
Mus musculus [20] = test: Inhibition of LPS-alpha induced TNF-alpha production in BALB/c mouse assessed as decreased plasma TNF level at 30 mg/kg, po administered post LPS challenge measured after 60 mins by ELISA; assay type: functional; conditions: 1 h
In short: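 BALB/c mice (7–9 weeks), four per group, fasted 24 h. LPS given ip; compound given orally at 30 mg/kg ([…]). Serum collected from the heart and TNF-α measured by ELISA; percent inhibition reported.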

Stromelysin-1 = Stromelysin-1 (Homo sapiens, UniProt P08254); test: Inhibition of human MMP3 in cell-free system by fluorescent spectroscopy; in short: as §4
Sequence of Stromelysin-1 (P08254 whole entry): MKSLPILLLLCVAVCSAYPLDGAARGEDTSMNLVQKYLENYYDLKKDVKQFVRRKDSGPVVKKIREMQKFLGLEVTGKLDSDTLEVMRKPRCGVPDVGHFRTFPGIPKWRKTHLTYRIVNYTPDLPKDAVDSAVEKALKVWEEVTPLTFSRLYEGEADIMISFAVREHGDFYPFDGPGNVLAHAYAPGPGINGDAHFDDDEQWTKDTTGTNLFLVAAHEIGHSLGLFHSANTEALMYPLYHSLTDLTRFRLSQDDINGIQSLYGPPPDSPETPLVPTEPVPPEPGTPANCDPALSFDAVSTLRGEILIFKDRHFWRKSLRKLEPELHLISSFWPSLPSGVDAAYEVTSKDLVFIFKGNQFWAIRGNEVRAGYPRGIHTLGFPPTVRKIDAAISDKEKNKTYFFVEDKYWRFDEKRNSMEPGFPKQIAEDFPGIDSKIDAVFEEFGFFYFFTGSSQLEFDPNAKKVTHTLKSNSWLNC

Rattus norvegicus [21] = test: Antiinflammatory activity in Sprague-Dawley rat assessed as inhibition of carrageenan-induced paw edema at 30 mg/kg, ip administered 30 mins before carrageenan challenge measured at 12 hrs; assay type: functional; design: scale not given: the % may be the effect or the level left; conditions: route intraperitoneal; in short: as §2
[22] = Half life in Sprague-Dawley rat at 5 mg/kg, iv; assay type: ADME, organism-based; design: dose 5 mg/kg, route intravenous; conditions: in vivo; in short: as §1

T1 sequence (P78536 whole entry, the tested form may be a part): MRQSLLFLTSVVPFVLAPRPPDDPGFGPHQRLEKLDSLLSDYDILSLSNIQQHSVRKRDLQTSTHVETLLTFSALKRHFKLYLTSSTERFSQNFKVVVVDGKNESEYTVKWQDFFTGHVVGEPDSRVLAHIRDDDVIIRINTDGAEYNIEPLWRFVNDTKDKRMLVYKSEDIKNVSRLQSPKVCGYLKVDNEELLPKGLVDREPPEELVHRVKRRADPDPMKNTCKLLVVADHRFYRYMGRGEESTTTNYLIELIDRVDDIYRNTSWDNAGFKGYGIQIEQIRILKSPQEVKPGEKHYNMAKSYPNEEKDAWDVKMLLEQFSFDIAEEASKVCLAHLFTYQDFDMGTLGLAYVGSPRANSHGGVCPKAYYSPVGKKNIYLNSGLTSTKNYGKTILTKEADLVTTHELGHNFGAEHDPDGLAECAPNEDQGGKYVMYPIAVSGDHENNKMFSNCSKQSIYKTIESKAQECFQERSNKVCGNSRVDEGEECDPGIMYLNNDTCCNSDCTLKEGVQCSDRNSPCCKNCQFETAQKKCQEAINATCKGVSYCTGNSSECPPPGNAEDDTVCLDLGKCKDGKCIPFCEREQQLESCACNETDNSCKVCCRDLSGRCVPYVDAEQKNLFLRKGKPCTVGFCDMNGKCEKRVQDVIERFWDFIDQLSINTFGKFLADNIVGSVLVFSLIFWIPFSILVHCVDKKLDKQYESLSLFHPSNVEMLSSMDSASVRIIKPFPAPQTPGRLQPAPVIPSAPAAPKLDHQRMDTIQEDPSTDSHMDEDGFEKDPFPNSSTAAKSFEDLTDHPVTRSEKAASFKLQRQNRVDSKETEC

CCN(CC)CCOc1ccc(CCC(Cc2cc3ccc(C)cc3oc2=O)C(=O)NO)cc1 (stereo not given)
IC50 [1]: 0.00028 µM | Vd [2]: 3.04 L/kg | AUC(0-inf) [3]: 1.88 µg·h/mL | IC50 [4]: 0.06 µM | half-life [5]: 3.19 h | MRT inf [6]: 2.9 h | Activity (Rattus norvegicus [7]): 20% | IC50 (Mus musculus [8]): Not Active | MRT inf [9]: 1.14 h | Cmax [10]: 1.14 µg/mL | Activity (Rattus norvegicus [11]): 35% | IC50 (Interstitial collagenase): 0.557 µM | half-life at 40 µM [12]: 1.22 h | Activity (Rattus norvegicus [13]): 8% | IC50 [14]: 0.023 µM | AUC(0-inf) [15]: 4.69 µg·h/mL | bioavailability [16]: 41.6% | clearance [17]: 2.66 L/h/kg | Tmax [18]: 2 h | microsomal CLint at 40 µM [19]: 9.5 µL/min/mg | inhibition in vivo at 30 mg/kg (Mus musculus [20]): 74% | IC50 (Stromelysin-1): 0.0087 µM | Activity (Rattus norvegicus [21]): 14% | half-life [22]: 2.8 h

Cc1ccc2oc(=O)c(CC(Cc3ccccc3)C(=O)NO)cc2c1 (stereo not given)
IC50 [1]: 0.0005 µM | IC50 [4]: 0.52 µM | IC50 (Mus musculus [8]): Not Active

Cc1ccc2oc(=O)c(CC(CCCc3ccc(OCCN4CCCCC4)cc3)C(=O)NO)cc2c1 (stereo not given)
IC50 [1]: 0.00107 µM | IC50 [4]: 0.32 µM | IC50 (Mus musculus [8]): Not Active

Cc1ccc2oc(=O)c(CC(CCc3cccc(OCCN4CCCCC4)c3)C(=O)NO)cc2c1 (stereo not given)
IC50 [1]: 0.0009 µM | IC50 [4]: 0.24 µM | IC50 (Mus musculus [8]): Not Active

Cc1ccc2oc(=O)c(CC(Cc3ccc(OCCN4CCCCC4)cc3)C(=O)NO)cc2c1 (stereo not given)
IC50 [1]: 0.0109 µM | IC50 [4]: 1.5 µM | IC50 (Mus musculus [8]): Not Active

Cc1ccc2oc(=O)c(CC(CCCCc3ccccc3)C(=O)NO)cc2c1 (stereo not given)
IC50 [1]: 0.0328 µM | IC50 [4]: > 3 µM | IC50 (Mus musculus [8]): Not Active

Cc1ccc2oc(=O)c(CC(CCCc3cccc(OCCN4CCCCC4)c3)C(=O)NO)cc2c1 (stereo not given)
IC50 [1]: 0.00027 µM | IC50 [4]: 0.23 µM | IC50 (Mus musculus [8]): Not Active

Cc1ccc2oc(=O)c(CC(CCc3ccc(O)cc3)C(=O)NO)cc2c1 (stereo not given)
IC50 [1]: 0.0003 µM | IC50 [4]: 0.92 µM | IC50 (Mus musculus [8]): Not Active

CCN(CC)CCOc1ccc(CCC(Cc2cc3cc(C)ccc3oc2=O)C(=O)NO)cc1 (stereo not given)
IC50 [1]: 0.00053 µM | IC50 [4]: 0.14 µM | IC50 (Mus musculus [8]): Not Active

Cc1ccc2oc(=O)c(CC(CCc3ccc(OCCN4CCCCC4)cc3)C(=O)NO)cc2c1 (stereo not given)
IC50 [1]: 0.00104 µM | IC50 [4]: 0.2 µM | IC50 (Mus musculus [8]): Not Active

CCN(CC)CCOc1ccc(CCC(Cc2cc3ccc(F)cc3oc2=O)C(=O)NO)cc1 (stereo not given)
IC50 [1]: 0.00046 µM | IC50 [4]: 0.07 µM | IC50 (Mus musculus [8]): Not Active

Cc1ccc2oc(=O)c(CC(Cc3cccc(OCCN4CCCCC4)c3)C(=O)NO)cc2c1 (stereo not given)
IC50 [1]: 0.00107 µM | IC50 [4]: 0.26 µM | IC50 (Mus musculus [8]): Not Active

Cc1ccc2oc(=O)c(CC(CCc3ccc(OCCN(C)C)cc3)C(=O)NO)cc2c1 (stereo not given)
IC50 [1]: 0.00066 µM | IC50 [4]: 0.11 µM | IC50 (Mus musculus [8]): Not Active
